Here are results for 16 compounds from PubChem BioAssay.

The structures appear in SMILES notation. Activity calls are given as the source filed them.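 The calls were made as follows, unless noted: active = viability at or under a set limit in both replicates, limit being median viability minus 3 SD (cut at about 48% in these data, passing the limit was not always enough); inconclusive = at or under the limit in just one replicate; inactive = at or above the limit in both replicates.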

A short description of assay [1]: Her2 expression decrease, cell viability multiplex – SKBR3 breast tumor cells, AlphaScreen, ATP viability, primary screen (AID 461;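 active = Her2 level under about 52% in both replicate screens, with viability over 70% of control, limit read from the data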;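 as to Her2 level: lower value means less Her2 protein in the cells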;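 as to viability: percent of carrier control wells set as 100% viability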). The conditions noted are these: SKBR3 Her2 protein level, 18-24 h, measured here: SKBR3 viability, ATP luminescence, at 10 µM.
In assay [2] the target is Receptor tyrosine-protein kinase erbB-2 (Homo sapiens) (UniProt P04626). The description is as above. The conditions noted are these: 18-24 h, at 10 µM, stronger effect = lower value.
Receptor tyrosine-protein kinase erbB-2 (Homo sapiens), sequence (P04626 whole entry, looked up): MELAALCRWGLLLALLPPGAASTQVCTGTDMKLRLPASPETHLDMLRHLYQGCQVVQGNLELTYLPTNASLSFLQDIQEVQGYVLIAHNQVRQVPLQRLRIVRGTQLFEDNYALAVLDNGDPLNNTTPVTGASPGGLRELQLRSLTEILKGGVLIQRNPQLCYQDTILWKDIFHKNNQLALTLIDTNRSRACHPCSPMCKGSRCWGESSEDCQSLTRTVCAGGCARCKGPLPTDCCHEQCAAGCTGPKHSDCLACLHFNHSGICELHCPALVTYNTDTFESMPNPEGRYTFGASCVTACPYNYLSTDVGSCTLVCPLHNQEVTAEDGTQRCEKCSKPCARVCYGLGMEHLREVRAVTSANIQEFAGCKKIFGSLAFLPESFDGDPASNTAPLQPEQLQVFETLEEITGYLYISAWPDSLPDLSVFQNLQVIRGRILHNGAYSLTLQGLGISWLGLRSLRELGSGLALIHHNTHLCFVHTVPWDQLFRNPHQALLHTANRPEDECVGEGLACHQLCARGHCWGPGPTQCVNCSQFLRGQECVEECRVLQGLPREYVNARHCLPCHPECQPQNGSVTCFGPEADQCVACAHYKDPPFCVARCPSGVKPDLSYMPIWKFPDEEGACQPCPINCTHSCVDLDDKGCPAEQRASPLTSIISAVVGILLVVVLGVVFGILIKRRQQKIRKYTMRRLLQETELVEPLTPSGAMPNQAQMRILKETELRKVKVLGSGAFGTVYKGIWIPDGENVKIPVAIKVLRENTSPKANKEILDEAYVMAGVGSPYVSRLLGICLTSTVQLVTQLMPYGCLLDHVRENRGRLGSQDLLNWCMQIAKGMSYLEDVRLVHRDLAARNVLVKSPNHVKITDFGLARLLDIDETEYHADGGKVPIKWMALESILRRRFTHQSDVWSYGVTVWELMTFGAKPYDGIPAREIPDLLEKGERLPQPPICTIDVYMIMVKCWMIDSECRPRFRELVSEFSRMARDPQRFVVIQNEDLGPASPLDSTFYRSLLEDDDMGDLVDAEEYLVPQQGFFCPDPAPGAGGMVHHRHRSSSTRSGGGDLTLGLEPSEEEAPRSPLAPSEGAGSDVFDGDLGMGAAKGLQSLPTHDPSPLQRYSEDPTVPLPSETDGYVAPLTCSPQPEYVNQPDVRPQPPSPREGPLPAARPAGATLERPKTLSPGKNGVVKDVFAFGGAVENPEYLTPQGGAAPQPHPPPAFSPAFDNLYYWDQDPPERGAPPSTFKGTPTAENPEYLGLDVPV
Assay [3] in a line: reduced viability of SK-BR-3 breast cancer cells – cell-based, 24 h, human, pilot screen (AID 572;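 active = viability at or below 10% of carrier control in both of two separate runs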;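 also: compound exposure lasted between 18 and 24 h rather than exactly 24 h; 100% = carrier-treated control wells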). To be noted: SK-BR-3 viability, CellTiter-Glo luminescence, at 10 µM, stronger effect = lower value. A general note: In ATP-based viability assays light output follows the ATP content of the culture.
Assay [4] can be described thus: HUVEC growth inhibition – cell-based, human, primary screen (AID 575;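 active = viability at or below 30% in both replicate assays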;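 also: 100% = median of untreated cell wells with 0.1% DMSO on each plate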). To be noted: HUVEC proliferation, CellTiter-Glo luminescence, 72 h; at 10 µM; stronger effect = lower value. The method in brief:
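Timing: 72 h treatment at 37 °C; material: HUVEC primary cells; technique: CellTiter-Glo luminescence measuring cellular ATP; controls: vehicle and MePR control wells; measure: percent of median DMSO-control luminescence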

Assay [5] is described as follows: H69AR cell proliferation blockers – human, duplicate replicates, primary screen (AID 580).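 Also: 100% = mean luminescence of untreated wells and 0% = no signal.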 The conditions noted are these: H69AR lung tumor cells viability, ATP luminescence, 72 h; at 10 µM; stronger effect = lower value.
Assay [6] in a line: MRP1 drug-resistance reversers in H69AR cells – cell-based, doxorubicin co-treatment, pilot screen (AID 601;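 active = viability loss from added drug above about 55%, and viability with drug at most 40%, in both replicates, limit read from the data, passing the limit was not always enough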). To be noted: CellTiter-Glo, 72 h, at 10 µM; for differential viability (reversal): stronger effect = higher value.
Assay [7] is described as follows: yeast transport mutant growth inhibition pilot in 384-well plates, post-Golgi transport modulator project (AID 636; in the data active = inhibition above about 31%). The conditions noted are these: absorbance 615 nm, about 18 h, stronger effect = higher value.
Assay [8] is described as follows: growth suppression of yeast trafficking mutant, preliminary HTS, modulators of trafficking downstream of Golgi apparatus project, 1536-format plate, OD 615 nm (AID 637; in the data active = inhibition above about 30%). The conditions noted are these: yeast transport mutant growth, absorbance 615 nm, 18 h; stronger effect = higher value.
Where [9] appears, read: H69AR cells + 2 uM doxorubicin, measured here: viability with 2 uM doxorubicin, stronger effect = lower value.
Where [10] appears, read: H69AR cells, compound alone cytotoxicity.

`O=C(CSc1nnc(Cn2nnc(-c3ccccc3)n2)n1-c1ccccc1)Nc1ccc(F)cc1`: the viability (usually a read-out of living cells in per cent, often relative to untreated cells) was 91% in assay [1]; 91% (inactive) in assay [3]; 64.1% (inactive) in assay [4]; 75.7% (inactive) in assay [5]; 71.8% in assay [6] (setting [9]); 75.7% in assay [6] (setting [10]). The Her2 level in assay [2] was 82% (inactive). Moreover, in assay [6] (H69AR cells + 2 uM doxorubicin), the differential viability (reversal) is 3.96% (inactive). For the same compound, the values for the inhibition in assay [7] and in assay [8] were -1.45% (inactive) and 13.4% (inactive), respectively.
For the compound `COCCNC(=O)C(c1cccc(OC)c1)N(Cc1cccs1)C(=O)Cn1nnc2ccccc21` (stereo not given), the viability was 110% in assay [1]; 110% (inactive) in assay [3]; 105% (inactive) in assay [4]; 99.2% (inactive) in assay [5]; 94.5% in assay [6] (setting [9]); 99.2% in assay [6] (setting [10]). The Her2 level in assay [2] is 82% (inactive). For the same compound, in assay [6] (H69AR cells + 2 uM doxorubicin), the differential viability (reversal) is 4.64% (inactive). For the same compound, the figures for the inhibition in assay [7] and in assay [8] were -3.6% (inactive) and 1.48% (inactive), respectively.
On to `COCCN1C(=O)C(=O)/C(=C(/O)c2ccc(OC(C)C)cc2)C1c1cccnc1` (stereo not given), for which the viability in assay [1] was 94.5%; in assay [3], 94.5% (inactive); in assay [4] it was 89.7% (inactive); in assay [5], 92.6% (inactive); in assay [6] (setting [9]) it was 87.4%; in assay [6] (setting [10]) it was 92.6%. The Her2 level in assay [2] is 86.5% (inactive). Moreover, in assay [6] (H69AR cells + 2 uM doxorubicin), the differential viability (reversal) is 5.24% (inactive). The values for the inhibition in assay [7] and in assay [8] were -3.55% (inactive) and 3.33% (inactive), respectively.
In the case of `Cc1ccc(Nc2cc(C)nc3ncnn23)c(Cl)c1`, the viability in assay [1] was 85%; in assay [3], 85% (inactive); in assay [4] it was 87% (inactive); in assay [5], 97% (inactive); in assay [6] (setting [9]) it was 84.9%; in assay [6] (setting [10]) it was 97%. Also, the Her2 level in assay [2] is 88.5% (inactive). Further, in assay [6] (H69AR cells + 2 uM doxorubicin), the differential viability (reversal) was 12.2% (inactive). Besides, the figures for the inhibition in assay [7] and in assay [8] were -3.33% (inactive) and -2.3% (inactive), respectively.
As to `CS(=O)(=O)c1ccc2nc(NC(=O)c3cccs3)sc2c1`, the viability in assay [1] is 99%; in assay [3] it was 99% (inactive); in assay [4] it was 64% (inactive); in assay [5], 45% (active); in assay [6] (setting [9]), 51.4%; in assay [6] (setting [10]), 45%. Also, the Her2 level in assay [2] is 74.5% (inactive). In addition, in assay [6] (H69AR cells + 2 uM doxorubicin), the differential viability (reversal) is -6.37% (inactive). Besides, the inhibition (as a rule, the relative decrease from the control value, in per cent) was -6.76% (inactive) in assay [7] and 2.95% (inactive) in assay [8].
Turning to `O=S(=O)(NCCc1csc(-c2ccccc2)n1)c1ccc2c(c1)OCCO2`, the viability was 103% in assay [1]; 103% (inactive) in assay [3]; 101% (inactive) in assay [4]; 93.6% (inactive) in assay [5]; 89% in assay [6] (setting [9]); 93.6% in assay [6] (setting [10]). In addition, the Her2 level in assay [2] was 76% (inactive). Moreover, in assay [6] (H69AR cells + 2 uM doxorubicin), the differential viability (reversal) was 4.63% (inactive). In addition, the inhibition in assay [7] is -1.97% (inactive); in assay [8], 4.59% (inactive).
In the case of `CCOc1ccccc1NC(=O)C1CCCN1C(=O)OCc1ccccc1` (stereo not given), the viability in assay [1] was 84.5%; in assay [3] it was 84.5% (inactive); in assay [4], 111% (inactive); in assay [5] it was 87.6% (inactive); in assay [6] (setting [9]), 85.3%; in assay [6] (setting [10]) it was 87.6%. Also, in assay [2], the Her2 level is 93.5% (inactive). Besides, the differential viability (reversal) in assay [6] (H69AR cells + 2 uM doxorubicin) was 2.29% (inactive). Moreover, the figures for the inhibition in assay [7] and in assay [8] were -1.71% (inactive) and -10% (inactive), respectively.
In the case of `N#Cc1c(NC(=O)c2ccc(Br)o2)n(-c2ccccc2)c2nc3ccccc3nc12`, the viability in assay [1] was 86.5%; in assay [3], 86.5% (inactive); in assay [4] it was 71.1% (inactive); in assay [5], 85.2% (inactive); in assay [6] (setting [9]) it was 85.5%; in assay [6] (setting [10]), 85.2%. For the same compound, in assay [2], the Her2 level was 77% (inactive). The differential viability (reversal) in assay [6] (H69AR cells + 2 uM doxorubicin) was -0.255% (inactive). Also, the inhibition was -5.73% (inactive) in assay [7] and 2.46% (inactive) in assay [8].
On to `CC(=O)C1=C(O)C(=O)N(Cc2ccco2)C1c1ccc2c(c1)OCO2` (stereo not given), for which the viability in assay [1] is 108%; in assay [3] it was 108% (inactive); in assay [4], 119% (inactive); in assay [5], 112% (inactive); in assay [6] (setting [9]), 105%; in assay [6] (setting [10]), 112%. Besides, the Her2 level in assay [2] was 84.5% (inactive). The differential viability (reversal) in assay [6] (H69AR cells + 2 uM doxorubicin) was 7.12% (inactive). Moreover, the values for the inhibition in assay [7] and in assay [8] were -5.07% (inactive) and 0.48% (inactive), respectively.
Turning to `Cc1ccc(CCNC(=O)C2CCCN(S(=O)(=O)c3cnc[nH]3)C2)cc1` (stereo not given), the viability was 102% in assay [1]; 102% (inactive) in assay [3]; 101% (inactive) in assay [4]; 101% (inactive) in assay [5]; 94% in assay [6] (setting [9]); 101% in assay [6] (setting [10]). Moreover, in assay [2], the Her2 level is 121% (inactive). Further, in assay [6] (H69AR cells + 2 uM doxorubicin), the differential viability (reversal) was 6.71% (inactive). In addition, the inhibition was -0.8% (inactive) in assay [7] and -2.17% (inactive) in assay [8].
For `Cc1cc(C)nc(SCC(=O)Nc2ccc(S(=O)(=O)Nc3nccs3)cc2)n1`, the viability in assay [1] is 110%; in assay [3], 110% (inactive); in assay [4] it was 97.4% (inactive); in assay [5] it was 95.7% (inactive); in assay [6] (setting [9]), 91%; in assay [6] (setting [10]), 95.7%. Also, the Her2 level in assay [2] is 107% (inactive). Also, the differential viability (reversal) in assay [6] (H69AR cells + 2 uM doxorubicin) is 4.67% (inactive). Also, the inhibition is -1.76% (inactive) in assay [7] and 5.9% (inactive) in assay [8].
With `O=C1Nc2ccccc2OC1CC(=O)N1CCCC1` (stereo not given), the viability in assay [1] is 88.5%; in assay [3], 88.5% (inactive); in assay [4], 94.7% (inactive); in assay [5], 102% (inactive); in assay [6] (setting [9]), 90.5%; in assay [6] (setting [10]), 102%. Also, in assay [2], the Her2 level was 91.5% (inactive). Besides, the differential viability (reversal) in assay [6] (H69AR cells + 2 uM doxorubicin) is 11.9% (inactive). In addition, the inhibition in assay [7] was -2.53% (inactive); in assay [8] it was 0.66% (inactive).
For `Cc1cccc(Nc2nc3c(c(=O)n(C)c(=O)n3C)n2Cc2ccccc2)c1`, the viability is 122% in assay [1]; 122% (inactive) in assay [3]; 93.2% (inactive) in assay [4]; 96.6% (inactive) in assay [5]; 97.5% in assay [6] (setting [9]); 96.6% in assay [6] (setting [10]). Also, the Her2 level in assay [2] is 87% (inactive). The differential viability (reversal) in assay [6] (H69AR cells + 2 uM doxorubicin) is -0.855% (inactive). Also, the inhibition in assay [7] is -4.32% (inactive); in assay [8] it was 2.86% (inactive).
Take `Cc1ccccc1NC(=O)N1C2CCCC1CC(NC(=O)C1CC1)C2` (stereo not given): the viability in assay [1] is 104%; in assay [3], 104% (inactive); in assay [4], 94% (inactive); in assay [5], 104% (inactive); in assay [6] (setting [9]) it was 93.9%; in assay [6] (setting [10]), 104%. Besides, in assay [2], the Her2 level was 95% (inactive). For the same compound, the differential viability (reversal) in assay [6] (H69AR cells + 2 uM doxorubicin) is 10.3% (inactive). The results for the inhibition in assay [7] and in assay [8] were -7.07% (inactive) and 9.02% (inactive), respectively.
As for `CCOC(=O)C(NCc1ccccc1OC)(NC(C)=O)C(F)(F)F` (stereo not given), the viability in assay [1] was 116%; in assay [3], 116% (inactive); in assay [4] it was 98.8% (inactive); in assay [5], 91.8% (inactive); in assay [6] (setting [9]), 90.1%; in assay [6] (setting [10]), 91.8%. In assay [2], the Her2 level was 91% (inactive). Besides, the differential viability (reversal) in assay [6] (H69AR cells + 2 uM doxorubicin) is 1.75% (inactive). Further, the inhibition in assay [7] is -2.6% (inactive); in assay [8], -0.63% (inactive).
With `CC1(C)CC(=O)C(CC2=C(O)CC(C)(C)CC2=O)=C(O)C1`, the viability in assay [1] is 95%; in assay [3], 95% (inactive); in assay [4], 94.4% (inactive); in assay [5], 102% (inactive); in assay [6] (setting [9]) it was 91.8%; in assay [6] (setting [10]), 102%. Besides, the Her2 level in assay [2] is 91% (inactive). For the same compound, the differential viability (reversal) in assay [6] (H69AR cells + 2 uM doxorubicin) was 10.5% (inactive). The inhibition in assay [7] is -3.68% (inactive); in assay [8], -4% (inactive).
